Compound activity: PubChem BioAssay, The Scripps Research Institute Molecular Screening Center
SIAE primary: human SIAE inhibition, primary screen | Q9HAT2 | SIAE FP-Rh probe binding, fluorescence polarization | inhibition, % at 9.66 µM | actives 0.69% (n = 370,000);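 active = inhibition above a cutoff: mean of compounds within the control limits plus 3 SD of those, cut at about 17% in these data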;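 also: 0% = plate median of compound wells and 100% = probe without SIAE protein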
PRMT1 FP inh: inhibitors of human PRMT1 | AID 652257 | inhibition, % at 2.79 µM | actives 1.3% (n = 370,000) | recombinant PRMT1, activity-based probe fluorescence polarization;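 active = inhibition above about 21% made by adding two undisclosed values, limit read from the data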
TCR-CD3 inh: inhibitors of human TCR-CD3 interaction | actives 0.37% (n = 360,000) | TAMRA-labeled TCR probe fluorescence, biochemical | inhibition, % at 9.4 µM; in the data active = inhibition above about 19%;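 also: recombinant mutant TCR 2C K166C tagged with TAMRA read by polarization; 0% = receptor in buffer alone and 100% = receptor with positive control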
mABHD4 FP: inhibits mouse alpha/beta hydrolase domain 4; inhibition, % at 8.92 µM; Q8VD66; actives 0.54% (n = 370,000); purified mABHD4, FP-Rh probe fluorescence polarization;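 active = inhibition exceeding the mean over every tested compound plus 3 SD, cut at about 30% in these data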;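 also: 0% = plate median of compound wells and 100% = S159A mutant with DMSO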
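assay system = mABHD4 protein | compound dosing = single nominal dose of 8.92 µM, 0.89% DMSO final | read-out basis = percent inhibition of probe binding, normalized to plate controls | schedule = Enzyme–compound pre-incubation 45 min, then probe 60 min, both 25 °C | detection = fluorescence polarization, excitation 525 nm, emission 598 nm, BODIPY TMR filters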
HTRA1 inhibitor: blocks human HTRA1 serine peptidase; recombinant HTRA1, FP-rhodamine activity-based probe, fluorescence polarization; AID 504803; inhibition, % at 5.96 µM; actives 0.5% (n = 340,000); in the data active = inhibition above about 36%;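 also: 0% = enzyme with DMSO and 100% = wells lacking enzyme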
Target sequence (Q92743 whole entry, looked up): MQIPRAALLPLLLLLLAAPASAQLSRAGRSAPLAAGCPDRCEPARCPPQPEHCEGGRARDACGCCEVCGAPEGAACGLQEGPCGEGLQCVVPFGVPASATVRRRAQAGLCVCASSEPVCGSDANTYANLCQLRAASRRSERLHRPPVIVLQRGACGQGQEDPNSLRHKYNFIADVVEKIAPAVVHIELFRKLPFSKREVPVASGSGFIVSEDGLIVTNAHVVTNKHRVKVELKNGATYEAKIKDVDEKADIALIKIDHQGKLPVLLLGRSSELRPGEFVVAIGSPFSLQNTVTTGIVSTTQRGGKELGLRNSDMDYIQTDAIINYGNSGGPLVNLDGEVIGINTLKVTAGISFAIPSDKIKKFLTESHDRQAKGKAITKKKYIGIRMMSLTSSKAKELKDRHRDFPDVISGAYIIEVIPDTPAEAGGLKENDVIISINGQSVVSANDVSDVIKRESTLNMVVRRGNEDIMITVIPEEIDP
SIAE confirm: confirmation of human SIAE inhibitors | shares compounds with SIAE primary | SIAE FP-Rh activity-based probe, fluorescence polarization | inhibition, % at 9.66 µM | actives 13% (n = 2,300);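 active = mean inhibition of the replicates above the hit cutoff set in the primary screen, cut at about 17% in these data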;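 also: 0% = SIAE with DMSO and probe and 100% = probe without SIAE; inhibitors lower polarization as more probe stays unbound to SIAE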
An asterisk follows results filed as active; nt = no result shown. Only some compounds are listed: those with a hit (about 2.7% of all), similar ones and a draw of the others.

SMILES | SIAE primary | PRMT1 FP inh | TCR-CD3 inh | mABHD4 FP | HTRA1 inhibitor | SIAE confirm
C=C1CCC[C@]2(C)C[C@H]3OC(=O)C(CNCCN(CC)CC)[C@H]3CC12 (stereo not given in full) | 22* | -3 | 2 | 11 | -2 | 0
O=C(CC[C@H]1O[C@@H](n2cnc3c(NC(=O)c4ccccc4)ncnc32)[C@H](O)[C@@H]1O)NCC1CCN(Cc2ccccc2)CC1 | 34* | 8 | 2 | 8 | nt | 27*
Cc1ccc(S(=O)(=O)N2CCN(c3ccccc3)CC2)c(C)c1 | 22* | -1 | -6 | 2 | -8 | 5
CCC(=O)OCCCN1CCC2(CCC(c3ccccc3)CC2)C1=O (stereo not given) | -4 | 8 | nt | 0 | nt | nt
CCn1c(SCC(=O)Nc2ccccc2)nc2ccccc2c1=O | 17* | 0 | 2 | 0 | -7 | 4
COCCN(CC(=O)NC1CCCCC1)C(=O)/C=C/C(=O)c1ccc(OC)cc1O | 1 | 21 | -1 | 9 | 1 | nt
CN(C(=O)COC(=O)c1cc2ccccc2cc1O)c1c(N)n(Cc2ccccc2)c(=O)[nH]c1=O | -4 | 5 | -3 | -1 | -10 | nt
O=C(c1ccc([N+](=O)[O-])cc1)N1CCOCC1 | 18* | -4 | -3 | 5 | 8 | -3
CCN(CC)S(=O)(=O)c1cccc(C(=O)OC2CC(C)OC2=O)c1 (stereo not given) | 17* | 3 | 3 | -3 | 1 | -2
CC(Sc1nc(-c2ccccc2)c(-c2ccccc2)[nH]1)C(=O)NCC1CCCO1 (stereo not given) | 21* | -4 | -1 | 4 | -6 | -2
CCCCNC(=O)NS(=O)(=O)c1ccc(NC(=O)CSc2nnc(-c3ccc(Cl)cc3)n2N)cc1 | 2 | 5 | nt | 1 | nt | nt
CC(C)(C)NC(=O)CN1C(=O)/C(=C/c2ccccc2)SC1=S | 2 | 3 | -8 | -3 | 2 | nt
COc1ccccc1OCc1ccc(C(=O)N2CCOCC2)o1 | 20* | -1 | -4 | 0 | 2 | 4
CCCC(C)NC(=O)CSc1nc(-c2ccccc2)cn1N (stereo not given) | 17* | -1 | 0 | -11 | 4 | 0
O=C(Nc1ccc(Nc2ccccc2)cc1)Nc1ccccc1Cl | 24* | 11 | -4 | 8 | 32 | 5
CN(CCOC(=O)CCCc1ccccc1)C1CN(Cc2cn(Cc3ccccc3F)nn2)S(=O)(=O)C1 (stereo not given) | 3 | 1 | nt | 2 | nt | nt
Cc1ccc(/C=C2/SC(=S)N(CCCC(=O)Nc3ccc(O)cc3)C2=O)cc1 | 6 | 2 | -4 | -14 | -5 | nt
CN(C)c1ccc(NC(=O)C2C3C=CC(C3)C2C(=O)O)cc1 (stereo not given) | 23* | 18 | 33* | 35* | 35 | 4
Cc1ccc(CN(C(=O)c2ccc([N+](=O)[O-])cc2)C2CCS(=O)(=O)C2)o1 (stereo not given) | -2 | 4 | 3 | 2 | 2 | nt
CCOc1cc(/C=C2\C(=N)N3N=C(S(=O)(=O)CC)SC3=NC2=O)ccc1OC(=O)c1ccco1 | -11 | 4 | 2 | -5 | -6 | nt
COc1cccc(N2CCN(c3ncnc4c3[nH]c3ccc(F)cc34)CC2C)c1 (stereo not given) | 19* | 5 | 1 | 0 | -18 | -4
O=C(OCC(=O)N1CCN(C(=O)c2ccco2)CC1)c1ccccc1NCCO | 24* | 3 | -8 | 4 | 7 | 1
COc1ccc(/C(C)=N/N=C2/NC(=O)CC(C(=O)O)S2)cc1 (stereo not given) | 22* | -2 | 5 | 1 | 1 | 0
COC(=O)C(NC(=O)c1ccco1)(Nc1ccc(Br)cn1)C(F)(F)F (stereo not given) | 22* | -2 | -14 | 2 | -4 | 0
COc1ccc(OC)c2c1C(=O)c1ccccc1C2=O | 24* | 52* | -6 | 17 | nt | 10
SMILES | SIAE primary | PRMT1 FP inh | TCR-CD3 inh | mABHD4 FP | HTRA1 inhibitor | SIAE confirm
O=C(COC(=O)Cc1ccc(Cl)cc1Cl)NCCC1=CCCCC1 | -5 | 6 | -11 | 5 | 2 | nt
CCc1cccc(NC(=O)Nc2cccs2)c1 | 17* | 3 | 0 | -1 | 3 | 4
CCOC(=O)Cc1csc(SCC(=O)N(CC(C)C)c2c(N)n(Cc3ccccc3)c(=O)[nH]c2=O)n1 | -2 | 12 | -2 | -8 | -4 | nt
O=C(O)/C=C\C(=O)Nc1cc(O)ccc1[N+](=O)[O-] | 1 | 1 | -3 | 2 | -5 | nt
Cc1nccn1-c1ccc(NC(=O)[C@@H](Cc2ccccc2)NC(=O)[C@H]2O[C@@H](n3ccc(=O)[nH]c3=O)[C@H](O)[C@@H]2O)cc1 | 54* | -6 | 4 | -19 | nt | 44*
COc1ccc(/C=N/Nc2nc(C)cc(-c3ccccc3)n2)cc1OC | -1 | 2 | -5 | 4 | -8 | nt
CC(=O)NNc1cc(N2CCOCC2)nc(N2CCOCC2)n1 | 25* | -6 | 13 | 10 | 7 | 0
COC(=O)Nc1ccc(S(=O)(=O)N2CCCC(C(=O)O)C2)cc1 (stereo not given) | 19* | 2 | -4 | -1 | 1 | 5
COc1ccc(O)c(C=Nc2cc(NC(C)=O)c(Cl)cc2Cl)c1 | 18* | -1 | -7 | -5 | -1 | 1
CNC(=S)Nc1cccc(C(C)=O)c1 | 17* | -1 | -1 | 8 | 3 | 2
CN1CCCCC(NC(=O)COCc2ccccc2)C1=O (stereo not given) | -6 | -3 | 1 | -3 | nt | nt
CN(C)c1ccc(C(=O)Nc2nnc(-c3ccc(Cl)cc3)o2)cc1 | 18* | -3 | 2 | -2 | 15 | 5
CC(C)(C)c1ccc(S(=O)(=O)N2CCCC(C(=O)NCc3cccs3)C2)cc1 (stereo not given) | -1 | -5 | nt | 1 | nt | nt
O=C(CSC1=NC2(CCCCCC2)N=C1c1ccccc1)Nc1ccc2c(c1)OCCO2 | -7 | 2 | -2 | -10 | -24 | nt
O=C(Nc1ccncc1)C1CCN(S(=O)(=O)c2cccc(C(F)(F)F)c2)CC1 | 18* | 0 | 4 | 4 | 11 | 0
CCOc1cccc(-c2nnc3n2N=C(c2ccc(OC)cc2)CS3)c1 | -9 | 3 | nt | -10 | nt | nt
S=C(NCCCN1CCOCC1)NC1CCCC1 | 3 | 0 | -8 | -5 | -3 | nt
CCC1(c2ccc(F)cc2)NC(=O)N(CC(=O)N(C)C2CCS(=O)(=O)C2)C1=O (stereo not given) | 21* | 3 | -3 | -1 | 7 | -2
CCN(CC)c1ccc(C=Nc2ccc(OC)c(S(=O)(=O)N3CCOCC3)c2)c(O)c1 | -7 | -1 | 6 | 1 | 7 | nt
CC(=O)Nc1sc2c(c1-c1nc3ccccc3s1)CCN(C(C)C)C2 | nt | nt | nt | nt | -15 | nt
CCCCN(C(=O)C(C)N1C(=O)c2ccccc2C1=O)c1c(N)n(CCCC)c(=O)[nH]c1=O (stereo not given) | 19* | -1 | -5 | 0 | -1 | -5
CCCCN1CNC(=S)N(c2ccc(C(=O)OCC)cc2)C1 | 18* | -2 | -3 | -4 | 0 | -3
CC1CC(C)(C)CC2(C1)NC(=O)N(CC(=O)Nc1cc([N+](=O)[O-])ccc1F)C2=O (stereo not given) | -3 | 2 | 4 | 3 | 2 | nt
Cc1nn(-c2ccccc2)c(Cl)c1C(=O)NCC(=O)O | 19* | -6 | -6 | 6 | 5 | 0
O=C(Nc1ccccc1C(F)(F)F)OC1CC2CC1[C@H]1CCCCN1C2 (stereo not given in full) | -1 | 0 | nt | 6 | nt | nt
